Consider 1 molecule from ChEMBL document CHEMBL3997782, “Methoxylated 2'-hydroxychalcones as antiparasitic hit compounds” (Eur J Med Chem, 2017).

Each structure is given as a SMILES string. In brackets after ≈: the same amount, converted by molar mass.

One may read the solubility as how much of the substance goes into solution per volume. A high value points to much dissolved substance. One may read the half-life as how long it takes for the measured level to halve. A word on the inhibition: it is the change of the read-out against control, counted positive when it falls. The term GI50 denotes the concentration that inhibits growth by half. As usually defined, the logP is a log measure of how a compound divides between an organic and an aqueous phase. A high value points to a more lipophilic compound.

A short description of data set [1]: Drug uptake in BALB/c mouse plasma at 20 mg/kg, po as cyclodextrin/PEG400 formulation measured after 0.25 hrs by LC-MS method. Format: ADME, organism-based. The procedure, abridged:
(§1)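 BALB/c mice dosed either free (8% DMSO; 1 mg/kg IV or 20 mg/kg oral), or 20 mg/kg oral in 50% w/v hydroxypropyl-β-cyclodextrin, or 20 mg/kg oral in 25% cyclodextrins plus 50% PEG 400. Serial submandibular blood samples stored at -20°C. Plasma measured by isocratic LC-MS (acetonitrile:water 80:20, 0.2 ml/min), quantifier transition m/z 315.0>161.0.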

Data set [2] can be described thus: Solubility of the compound in phosphate buffered saline with 10% DMSO measured after 18 hrs by UV-vis spectroscopic method. Format: physicochemical. The procedure, abridged:
(§2)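 Saturated suspensions prepared at 100 µM in water, 100 µM in PBS, 200 µM in PBS + 10% DMSO and 10 mM in PBS + 50% DMSO. Held 18 h at 25°C, passed through a 0.2 µm filter, then quantified by UV-Vis absorbance at 312 nm using the calculated extinction coefficient.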

Data set [3] can be described thus: Half-life in BALB/c mouse at 1 mg/kg, iv by LC-MS method. Format: ADME, organism-based. To be noted: in vivo. In outline: as §1
Data set [4] addresses CYP2C9 (Homo sapiens, UniProt P11712). The experiment in a line: Inhibition of human CYP2C9 expressed in baculovirus-infected insect cells at 10 uM using Luciferin-H as substrate in presence of NADPH by P450-Glo luminescence assay relative to control. To be noted: probe Luciferin-H.
In data set [5] the test system is Trypanosoma cruzi. Description: Anti-parasitic activity against Trypanosoma cruzi Y promastigotes infected in HG39 cells at 10 uM by qPCR analysis relative to control. Format: functional, cell-based. The following applies: in the assay text read “trypomastigotes” for “promastigotes”. The procedure, abridged: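 Confluent HG39 cells (3 x 10^6 per well) infected at a 1:1 ratio with blood-derived T. cruzi Y strain trypomastigotes. Growth inhibition was read as parasite gDNA by TaqMan probe-based quantitative real-time PCR.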
(In qPCR the cycle at which signal appears reflects the starting amount.)

A short description of data set [6]: Drug uptake in BALB/c mouse plasma at 1 mg/kg, iv measured after 30 mins by LC-MS method. Format: ADME, organism-based. In outline:
as §1

Data set [7] addresses CYP2D6 (Homo sapiens, UniProt P10635). Description: Inhibition of human CYP2D6 expressed in baculovirus-infected insect cells at 10 uM using Luciferin-ME EGE as substrate in presence of NADPH by P450-Glo luminescence assay relative to control. Format: ADME. To be noted: probe Luciferin-ME EGE. In outline: (§3)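 CYP enzymes as microsomal preparations from baculovirus-infected insect cells, run on the P450-Glo luminogenic substrate platform. A fall in light output indicates inhibition.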

Data set [8] in a line: Solubility of the compound in phosphate buffered saline measured after 18 hrs by UV-vis spectroscopic method. Format: physicochemical. The procedure, abridged: as §2
For data set [9], the target named is Aurora kinase B (Homo sapiens, UniProt Q96GD4). The experiment in a line: Inhibition of N-terminal-GST-tagged recombinant full length human Aurora B expressed in baculovirus infected Sf9 cells at 10 uM using native Swine Myelin Basic Protein as substrate measured after 60 mins by ADP-Glo assay relative to control. To be noted: probe native Swine Myelin Basic Protein. The procedure, abridged: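 Aurora B kinase activity measured by ADP-Glo, which detects ADP formed through a coupled luciferase luminescence read-out.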
Background: ADP-Glo first removes unused ATP, then detects ADP through luciferase.

Data set [10] in a line: Drug uptake in BALB/c mouse plasma at 20 mg/kg, po as 50%% cyclodextrin formulation measured after 0.75 hrs by LC-MS method. Format: ADME, organism-based. The procedure, abridged:
as §1

Data set [11] is described as follows: Drug uptake in BALB/c mouse plasma at 20 mg/kg, po as cyclodextrin/PEG400 formulation measured after 3 hrs by LC-MS method. Format: ADME, organism-based. In outline:
as §1

Data set [12] addresses T1, CYP1A2 (Homo sapiens, UniProt P05177).
T1 sequence (P05177 whole entry): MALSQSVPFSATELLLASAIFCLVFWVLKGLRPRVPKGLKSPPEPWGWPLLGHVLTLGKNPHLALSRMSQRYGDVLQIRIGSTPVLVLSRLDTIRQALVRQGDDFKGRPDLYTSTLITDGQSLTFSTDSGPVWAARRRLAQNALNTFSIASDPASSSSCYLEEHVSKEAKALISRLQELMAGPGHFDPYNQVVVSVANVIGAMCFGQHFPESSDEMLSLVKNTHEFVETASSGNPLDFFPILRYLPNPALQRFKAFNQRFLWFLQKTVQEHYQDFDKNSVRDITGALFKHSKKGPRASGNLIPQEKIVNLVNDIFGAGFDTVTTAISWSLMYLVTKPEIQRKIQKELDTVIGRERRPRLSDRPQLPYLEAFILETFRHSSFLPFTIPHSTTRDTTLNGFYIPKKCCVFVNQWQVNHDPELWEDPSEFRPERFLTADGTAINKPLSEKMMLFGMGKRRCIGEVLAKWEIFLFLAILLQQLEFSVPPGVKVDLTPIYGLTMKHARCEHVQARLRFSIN
Description: Inhibition of human CYP1A2 expressed in baculovirus-infected insect cells at 10 uM using Luciferin-1A2 as substrate in presence of NADPH by P450-Glo luminescence assay relative to control. Format: ADME. The following applies: probe Luciferin-1A2. The procedure, abridged:
as §3

Data set [13] in a line: Cytotoxicity against human A549 cells assessed as cell growth by Cell titer-Glo assay. Format: cell-based. The procedure, abridged:
(§4)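 A549 and WI-38 cells grown in DMEM with 10% v/v FCS, streptomycin 100 µg/ml and penicillin G 100 U/ml. Cell number read as cellular ATP by CellTiter-Glo luminescence. Growth 60–100% scored non-cytotoxic, 0–60% cytostatic, below 0 cytotoxic.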
(In ATP-based viability assays light output follows the ATP content of the culture.)

The nature of data set [14]: Half-life in BALB/c mouse at 20 mg/kg, po as cyclodextrin formulation by LC-MS method. To be noted: in vivo. Format: ADME, organism-based. In outline:
as §1

For data set [15], the system named is 786-0. The experiment in a line: Mitochondrial toxicity in human 786-O cells at 10 uM by mitotracker red chloromethyl-Xrosamine staining based-uptake method relative to control. Format: cell-based. The following applies: 786-0, 10 µM. The procedure, abridged:
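786-O renal carcinoma cells kept in RPMI-1640 with 2 mM glutamine, 10% v/v FCS, streptomycin 100 µg/ml and penicillin G 100 U/ml. Mitochondrial toxicity monitored by MitoTracker Red CMXRos uptake with high-content imaging.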

A short description of data set [16]: Drug uptake in BALB/c mouse plasma at 20 mg/kg, po measured after 0.75 hrs by LC-MS method. Format: ADME, organism-based. The procedure, abridged: as §1
Data set [17] can be described thus: Drug uptake in BALB/c mouse plasma at 1 mg/kg, iv measured after 15 mins by LC-MS method. Format: ADME, organism-based. In outline:
as §1

Data set [18] is described as follows: Lipophilicity, log P of the compound. Format: physicochemical. To be noted: octanol/water.
Data set [19] in a line: Drug uptake in BALB/c mouse plasma at 20 mg/kg, po as 50% cyclodextrin formulation measured after 3 hrs by LC-MS method. Format: ADME, organism-based. The procedure, abridged: as §1
A short description of data set [20]: Cytotoxicity against human A549 cells assessed as cell growth at 10 uM by Cell titer-Glo assay relative to control. Format: cell-based. The following applies: read-out: Activity. In outline: as §4

Sequence of CYP2C9 (P11712 whole entry): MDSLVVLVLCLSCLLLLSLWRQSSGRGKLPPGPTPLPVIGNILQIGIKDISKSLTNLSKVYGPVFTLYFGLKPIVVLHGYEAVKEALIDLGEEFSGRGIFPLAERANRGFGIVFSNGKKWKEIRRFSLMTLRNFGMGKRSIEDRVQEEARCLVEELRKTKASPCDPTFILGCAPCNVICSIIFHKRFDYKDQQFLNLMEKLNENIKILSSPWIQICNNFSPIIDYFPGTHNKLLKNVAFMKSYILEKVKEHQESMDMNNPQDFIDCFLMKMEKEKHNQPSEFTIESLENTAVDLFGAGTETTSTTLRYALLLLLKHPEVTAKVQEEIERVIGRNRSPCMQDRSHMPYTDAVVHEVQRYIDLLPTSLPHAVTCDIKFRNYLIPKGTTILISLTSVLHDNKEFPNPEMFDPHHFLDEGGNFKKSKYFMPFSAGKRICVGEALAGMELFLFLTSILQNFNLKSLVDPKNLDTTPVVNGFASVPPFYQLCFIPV
Sequence of Aurora kinase B (Q96GD4 whole entry): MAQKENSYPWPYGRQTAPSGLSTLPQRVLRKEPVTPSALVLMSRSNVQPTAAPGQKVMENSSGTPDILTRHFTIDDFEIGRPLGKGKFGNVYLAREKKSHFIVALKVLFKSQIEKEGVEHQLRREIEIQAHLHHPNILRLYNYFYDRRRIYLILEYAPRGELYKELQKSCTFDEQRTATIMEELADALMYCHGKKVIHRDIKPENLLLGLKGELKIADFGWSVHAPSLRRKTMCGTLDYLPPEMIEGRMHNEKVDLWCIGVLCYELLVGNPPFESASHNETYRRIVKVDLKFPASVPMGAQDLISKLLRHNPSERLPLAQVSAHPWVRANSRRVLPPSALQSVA
Sequence of CYP2D6 (P10635 whole entry): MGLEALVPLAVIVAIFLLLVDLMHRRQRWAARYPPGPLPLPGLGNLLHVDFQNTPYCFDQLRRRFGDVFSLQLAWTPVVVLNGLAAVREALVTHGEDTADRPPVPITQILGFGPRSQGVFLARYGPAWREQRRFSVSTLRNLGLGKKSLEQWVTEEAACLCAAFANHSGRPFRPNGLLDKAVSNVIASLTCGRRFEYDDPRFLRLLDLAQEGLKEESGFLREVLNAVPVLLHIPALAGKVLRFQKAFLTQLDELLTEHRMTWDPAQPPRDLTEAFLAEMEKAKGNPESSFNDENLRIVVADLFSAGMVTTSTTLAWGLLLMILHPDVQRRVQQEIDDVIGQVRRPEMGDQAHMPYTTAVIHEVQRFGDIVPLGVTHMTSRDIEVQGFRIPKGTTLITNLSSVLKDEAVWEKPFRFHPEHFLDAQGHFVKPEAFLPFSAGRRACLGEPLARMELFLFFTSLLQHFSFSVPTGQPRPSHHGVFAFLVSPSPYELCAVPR

Turning to `COc1cccc(/C=C/C(=O)c2cc(OC)c(OC)cc2O)c1`, the figures for the concentration at 0.25 h in data set [1] and in [17] were 48 nM and 74 nM, respectively. The solubility at 18 h was 11.4 µM (≈ 3.59 µg/mL) in [2] and 2.37 µM (≈ 0.745 µg/mL) in data set [8]. In addition, the half-life in data set [3] stood at 62.5 min; in data set [14], 36.7 min. Besides, the inhibition at 10 µM is 19% in data set [4], 46% in [5], 58.8% in [7] and 98% in [12]. For the same molecule, in [6], the concentration at 0.5 h was determined as 55 nM. Further, the inhibition at 1 h, 10 µM in [9] is -6.8%. Further, the figures for the concentration at 0.75 h in [10] and in data set [16] were 164 nM and 12 nM, respectively. Moreover, the concentration at 3 h in [11] is 6 nM; in data set [19] it was 10 nM. Besides, in data set [13], the GI50 worked out at 12.4 µM. Moreover, the Activity in data set [15] is recorded as 3.6%. For the same molecule, the logP in [18] came out at 3.59. Also, the viability at 10 µM in [20] was 95.5%.
